# Published values gathered from unrelated publications.
# Compare with care: the assays were run in different laboratories.
# Target: LIM domain kinase 1 (LIMK1, Homo sapiens, UniProt P53667)
Compound,assay,conditions,measurement,result
CCCOc1ccc(OC)c(F)c1C(=O)c1ccc(C(=O)N[C@@H]2CNC[C@H]2NC(=O)c2ccc3[nH]ncc3c2)cc1,"enzyme activity, inhibitor",10 µM,remaining activity,73%
CCOC(=O)c1cc2cc(-c3cc(C(=O)NCc4ccc(C(=O)O)cc4)nn3C)ccc2[nH]1,"cell-free assay, competition with immobilised ligand",0.1 µM,remaining binding,100%
CCN(CC)CCNC(=O)c1c(C)[nH]c(/C=C2\C(=O)Nc3ccc(F)cc32)c1C,"enzyme activity, inhibitor",0.3 µM,inhibition,-9%
Oc1ccc(-c2nc(-c3ccncc3)c(-c3ccc(F)cc3)[nH]2)cc1,cell-free assay,0.5 µM,remaining signal,91.4%
CN(C)CC#Cc1ccc(OCCCc2sc(N3CCc4cccc(C(=O)Nc5nc6ccccc6s5)c4C3)nc2C(=O)O)c(F)c1,"cell-free assay, competition with immobilised ligand",1 µM,remaining binding,97%
CCN(CC)c1ccc(C2=NNC(=O)CC2C)cc1[N+](=O)[O-] (centres unmarked),"enzyme activity, inhibitor",10 µM,remaining activity,93%
C[C@@H]1CCN(C(=O)CC#N)C[C@@H]1N(C)c1ncnc2[nH]ccc12,"cell-free assay, inhibitor",0.5 µM,remaining signal,82%
CNC(=O)c1ccc(Nc2ncc(C(F)(F)F)c(NCc3nccnc3N(C)S(C)(=O)=O)n2)cc1,"cell-free assay, competition with immobilised ligand",0.1 µM,remaining binding,100%
CC(C)(C)c1nc2c(s1)c1nc(N)ncc1c1ccc(NS(=O)(=O)c3c(F)cccc3F)c(F)c12,"enzyme activity, inhibitor, radiometric",1 µM,remaining activity,100%
Cc1sc(C(=O)NC2COC2)cc1-n1cc(NC(=O)Nc2c(F)cccc2Cl)cn1,"enzyme activity, inhibitor",10 µM,remaining activity,105%
Cc1ccc(C(=O)Nc2ccc(CN3CCN(C)CC3)c(C(F)(F)F)c2)cc1C#Cc1cnc2cccnn12,"enzyme activity, inhibitor",23.5 nM,remaining activity,99%
Nc1nc(Nc2ccc(S(N)(=O)=O)cc2)nn1C(=O)c1c(F)cccc1F,cell-free assay,0.5 µM,remaining signal,16.6%
COc1cc(Cl)c(C(=O)N[C@@H](CN[C@H]2CC[C@@H](N)CC2)Cc2ccc(C#N)cc2)cc1-c1ccc(CN[C@H](C)c2ccc(C)cc2)o1,"enzyme activity, inhibitor",1 µM,remaining activity,100%
Cn1cnc(Br)c1C1=CN(c2ncnc3[nH]cnc23)CCS1,"enzyme activity, inhibitor, radiometric",2 µM,inhibition,82.8%
Cc1nc(Cc2cccc(C(F)(F)F)c2)sc1-c1ccc(C(N)=O)nc1,"cell-free assay, competition with immobilised ligand",1 µM,remaining binding,100%
CNC(=O)c1cc(Oc2ccc(NC(=O)Nc3ccc(Cl)c(C(F)(F)F)c3)cc2)ccn1,"enzyme activity, inhibitor",10 µM,inhibition,89%
CC(=O)c1c(NS(C)(=O)=O)c2cc(-c3ccc(Cl)cc3)c(-c3ccc(Cl)cc3Cl)nc2n(C)c1=O,"cell-free assay, competition with immobilised ligand",1 µM,remaining binding,88%
Cc1cnc(NC2CCOCC2)nc1-n1cnc(C(=O)NC(CN)c2cc(F)cc(Cl)c2)c1 (centres unmarked),"enzyme activity, inhibitor, radiometric",1 µM,remaining activity,64%
O=C(Nc1cccnn1)N1CC(C/C=C/c2cncc(Oc3ccc(C(F)(F)F)cn3)n2)C1,"cell-free assay, competition with immobilised ligand",1 µM,remaining binding,88%
CNC(=O)c1cc2c(Oc3ccc(NC(=O)C4(C(=O)Nc5ccc(F)cc5)CC4)cc3)ccnc2cc1OC,"enzyme activity, inhibitor, radiometric",1 µM,inhibition,74%
